Results taken from ChEMBL document CHEMBL4376873, “Systematic Investigation of Lipophilicity Modulation by Aliphatic Fluorination Motifs” (J Med Chem, 2020).

Experiments:
[1] = target: Voltage-gated inwardly rectifying potassium channel KCNH2 (Homo sapiens, UniProt Q12809); assay: Inhibition of human ERG assessed as reduction in channel tail current by plate-based planar patch clamp assay
[2] = Solubility of compound in aqueous phosphate buffer at pH 7.4 after 24 hrs at 25 degC; type: physicochemical
[3] = Intrinsic clearance in human liver microsomes; type: ADME, Microsome; conditions: read-out: CLH
Procedure, shortened: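 Metabolic turnover rate in human microsomes, compound added from DMSO stock; reported in μL/min/mg.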

[4] = Lipophilicity, logP of the compound by 19F NMR-based method; conditions: octanol/water
[5] = Intrinsic clearance in rat hepatocytes assessed per million cells; type: ADME, cell-based, Hepatocyte; conditions: read-out: CLH
Procedure, shortened: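 Isolated rat hepatocytes diluted to 1x10⁶ cells/mL, compound added from DMSO stock; metabolism rate expressed as μL/min/10⁶ cells.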

[6] = Lipophilicity, logD of the compound at 7.4 by the shake flask method; type: physicochemical; conditions: octanol/water, pH 7.4
Procedure, shortened: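 Shake-flask partitioning at pH 7.4 (routine AstraZeneca method); concentrations determined by UV detection.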

[7] = Fraction unbound in 10% human plasma by equilibrium dialysis; type: ADME, cell-free
Procedure, shortened: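 Equilibrium dialysis in 10% human plasma, compound added from DMSO stock; fraction unbound determined.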

Chain of Voltage-gated inwardly rectifying potassium channel KCNH2 (Q12809 whole entry): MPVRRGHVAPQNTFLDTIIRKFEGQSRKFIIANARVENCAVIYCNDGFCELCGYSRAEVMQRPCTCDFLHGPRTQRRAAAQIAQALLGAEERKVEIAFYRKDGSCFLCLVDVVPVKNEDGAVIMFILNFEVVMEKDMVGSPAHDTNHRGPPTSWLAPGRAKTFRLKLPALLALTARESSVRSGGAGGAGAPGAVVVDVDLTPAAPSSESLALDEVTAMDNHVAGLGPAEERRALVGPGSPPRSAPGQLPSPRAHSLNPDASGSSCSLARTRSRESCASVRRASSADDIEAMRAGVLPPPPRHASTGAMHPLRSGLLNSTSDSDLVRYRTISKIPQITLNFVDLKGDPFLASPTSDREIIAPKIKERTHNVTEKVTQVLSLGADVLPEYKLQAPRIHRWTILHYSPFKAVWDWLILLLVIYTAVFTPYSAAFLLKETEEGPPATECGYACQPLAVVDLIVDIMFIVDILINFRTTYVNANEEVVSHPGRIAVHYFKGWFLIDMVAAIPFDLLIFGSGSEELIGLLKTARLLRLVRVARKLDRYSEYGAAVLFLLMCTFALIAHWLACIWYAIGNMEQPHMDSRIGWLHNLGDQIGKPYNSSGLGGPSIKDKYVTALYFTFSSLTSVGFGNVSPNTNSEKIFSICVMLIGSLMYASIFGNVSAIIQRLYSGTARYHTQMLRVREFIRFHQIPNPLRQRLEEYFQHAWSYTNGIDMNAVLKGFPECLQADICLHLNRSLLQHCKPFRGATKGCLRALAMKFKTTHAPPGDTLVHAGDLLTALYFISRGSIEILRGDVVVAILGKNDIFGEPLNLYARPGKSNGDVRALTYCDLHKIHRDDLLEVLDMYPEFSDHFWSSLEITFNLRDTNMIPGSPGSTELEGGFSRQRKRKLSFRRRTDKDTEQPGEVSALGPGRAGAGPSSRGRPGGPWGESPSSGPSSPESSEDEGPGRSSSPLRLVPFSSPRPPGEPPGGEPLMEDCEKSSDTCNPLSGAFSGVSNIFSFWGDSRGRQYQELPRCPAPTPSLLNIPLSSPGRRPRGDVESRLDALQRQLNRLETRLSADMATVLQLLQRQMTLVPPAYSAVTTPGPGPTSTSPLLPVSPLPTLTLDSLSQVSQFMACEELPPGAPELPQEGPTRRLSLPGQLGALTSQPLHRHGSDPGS

Compound | logP [4] | other results
CCCCCOc1cccc(CCNCC(=O)N(C)C)c1.Cl |  | IC50 [1]: 1.8 µM; solubility at 24 h [2]: 779 µM
CCCCOc1cccc(CCNCC(=O)N(C)C)c1.Cl |  | IC50 [1]: 9.4 µM; solubility at 24 h [2]: 782 µM
CN(C)C(=O)CNCCc1cccc(OCCCC(C)(F)F)c1.Cl |  | microsomal CLint [3]: 7 µL/min/mg; IC50 [1]: 7.6 µM; solubility at 24 h [2]: 1000 µM
CN(C)C(=O)CNCCc1cccc(OCC(F)(F)C(C)(F)F)c1 | 1.6 | 
CN(C)C(=O)CNCCc1cccc(OCCC(C)(F)F)c1 | 1.1 | 
CN(C)C(=O)CNCCc1cccc(OCC(F)(F)C(F)(F)C(F)(F)F)c1 | 2.5 | 
OCCC(F)(F)CC(F)(F)F | 1.12 | 
OCCCC(F)CF (stereo not given) | 0.11 | 
CCCC(O)CF (stereo not given) | 0.74 | 
CCC(F)(F)C(C)O (stereo not given) | 1.04 | 
OCCC(F)CC(F)(F)F (stereo not given) | 0.84 | 
FC(F)(F)CCOc1ccc2[nH]ccc2c1 | 2.8 | 
CC(F)(F)COc1ccc2[nH]ccc2c1 | 2.7 | 
OCCCF | -0.26 | 
OCCCCF | 0.09 | 
CCCC(F)(F)CO | 1.25 | 
OCCCC(F)C(F)F (stereo not given) | 0.52 | 
OCC(F)F | -0.29 | 
CC(F)[C@H](F)CCc1c[nH]c2ccccc12 (stereo not given in full) | 2.8 | 

Compound | logP [4] | other results
CN(C)C(=O)CNCCc1cccc(OCCCC(F)(F)F)c1.Cl |  | hepatocyte CLint [5]: 52 µL/min/1e6 cells; logD [6]: 1.9; fraction unbound [7]: 0.47; microsomal CLint [3]: < 3 µL/min/mg; solubility at 24 h [2]: 900 µM
OCCC(F)C(F)F (stereo not given) | 0.29 | 
OCCCC(F)F | 0.29 | 
CCC(F)(F)CCO | 0.92 | 
FCC(F)[C@H](F)Cc1c[nH]c2ccccc12 (stereo not given in full) | 2.7 | 
CCC(F)CCO (stereo not given) | 0.75 | 
OCCC(F)F | 0.04 | 
CC(F)(F)CCO | 0.34 | 
CC(O)CCCF (stereo not given) | 0.42 | 
CCCCc1c[nH]c2ccccc12 | 3.7 | 
CCC(F)(F)CO | 0.67 | 
OCC(F)(F)C(F)(F)C(F)(F)C(F)F | 1.89 | 
OCCC(F)(F)C(F)F | 0.66 | 
CC(F)(F)C(F)(F)CO | 0.87 | 
OCC(F)(F)C(F)C(F)(F)F (stereo not given) | 1.53 | 
OCCCC(F)(F)CF | 0.58 | 
OCCCC(F)C(F)(F)F (stereo not given) | 1.22 | 
FC(F)CCOc1ccc2[nH]ccc2c1 | 2.6 | 
OCCC(F)CF (stereo not given) | -0.12 | 

Compound | logP [4] | other results
CC(O)CCC(F)F (stereo not given) | 0.64 | 
CC(=O)N1CCC[C@H]1C(=O)OCC(F)F | 0.02 | 
OCCC(F)(F)CF | 0.27 | 
CCCC(O)C(F)F (stereo not given) | 1.14 | 
OCCC(F)(F)C(F)(F)C(F)(F)F | 2.1 | 
CN(C)C(=O)CNCCc1cccc(OCCCCC(F)(F)F)c1.Cl |  | hepatocyte CLint [5]: 105 µL/min/1e6 cells; logD [6]: 2.3; fraction unbound [7]: 0.28; microsomal CLint [3]: 10 µL/min/mg; IC50 [1]: 9.6 µM; solubility at 24 h [2]: > 1000 µM
OCC(F)CC(F)(F)F (stereo not given) | 0.6 | 
FCC(F)COc1ccc2[nH]ccc2c1 (stereo not given) | 2.3 | 
CCC(F)CO (stereo not given) | 0.26 | 
FCCCOc1ccc2[nH]ccc2c1 | 2.5 | 
CN(C)C(=O)CNCCc1cccc(OCCCC(F)(F)CF)c1.Cl |  | hepatocyte CLint [5]: 34 µL/min/1e6 cells; logD [6]: 1.6; fraction unbound [7]: 0.47; microsomal CLint [3]: < 3 µL/min/mg; IC50 [1]: 15 µM; solubility at 24 h [2]: 870 µM
OCC(F)(F)CC(F)(F)F | 1.04 | 
CCOC(=O)[C@@H]1CCCN1C(C)=O | 0 | 
OCCCCC(F)F | 0.66 | 
CCCOc1ccc2[nH]ccc2c1 | 2.9 | 
CC[C@H](F)[C@H](C)O (racemic) | 0.68 | 
CC[C@@H](F)[C@H](C)O (racemic) | 0.68 | 
CCCCOc1cccc(CCNCC(=O)N(C)C)c1 [EVENAMIDE] | 1.8 | 
OCC(F)(F)F [TRIFLUOROETHANOL] | 0.36 | 
